HTRA1 inhibitor – HTRA1 (human) protease inhibition; inhibition, % at 5.96 µM; Q92743; AID 504803; 340,000 compounds, 0.5% hits; recombinant HTRA1, FP-rhodamine activity-based probe, fluorescence polarization; in the data active = inhibition above about 36%;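 also: 0% = enzyme with DMSO and 100% = wells lacking enzyme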
SIAE primary – blocks human sialic acid acetylesterase | inhibition, % at 9.66 µM | 370,000 compounds, 0.69% hits | Q9HAT2 | SIAE FP-Rh probe binding, fluorescence polarization;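 active = inhibition above a cutoff: mean of compounds within the control limits plus 3 SD of those, cut at about 17% in these data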;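 also: 0% = plate median of compound wells and 100% = probe without SIAE protein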
Target sequence (Q9HAT2 whole entry, looked up): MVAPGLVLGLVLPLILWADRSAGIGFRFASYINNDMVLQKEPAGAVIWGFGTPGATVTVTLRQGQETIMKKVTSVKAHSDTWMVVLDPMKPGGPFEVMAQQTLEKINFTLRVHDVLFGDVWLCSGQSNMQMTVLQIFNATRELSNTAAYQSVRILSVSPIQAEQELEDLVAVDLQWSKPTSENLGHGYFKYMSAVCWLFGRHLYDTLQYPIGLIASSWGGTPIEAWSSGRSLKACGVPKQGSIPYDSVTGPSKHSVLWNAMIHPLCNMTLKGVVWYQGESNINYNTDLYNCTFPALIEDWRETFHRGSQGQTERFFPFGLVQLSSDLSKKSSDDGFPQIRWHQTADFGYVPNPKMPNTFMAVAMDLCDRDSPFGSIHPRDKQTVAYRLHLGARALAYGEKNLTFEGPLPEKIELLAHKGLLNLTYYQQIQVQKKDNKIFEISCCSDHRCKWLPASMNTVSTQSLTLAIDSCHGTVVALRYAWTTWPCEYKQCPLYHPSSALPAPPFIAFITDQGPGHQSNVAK
TCR-CD3 inh – blocks the human TCR-CD3 interaction; inhibition, % at 9.4 µM; TAMRA-labeled TCR probe fluorescence, biochemical; AID 651800; 360,000 compounds, 0.37% hits; in the data active = inhibition above about 19%;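 also: recombinant mutant TCR 2C K166C tagged with TAMRA read by polarization; 0% = receptor in buffer alone and 100% = receptor with positive control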
PRMT1 FP inh – PRMT1 (human) inhibition, primary screen; 370,000 compounds, 1.3% hits; AID 652257; inhibition, % at 2.79 µM; recombinant PRMT1, activity-based probe fluorescence polarization;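 active = inhibition above about 21% made by adding two undisclosed values, limit read from the data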
mABHD4 FP – inhibitors of mouse ABHD4 | Q8VD66 | purified mABHD4, FP-Rh probe fluorescence polarization | inhibition, % at 8.92 µM | 370,000 compounds, 0.54% hits | AID 720543;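 active = inhibition exceeding the mean over every tested compound plus 3 SD, cut at about 30% in these data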;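 also: 0% = plate median of compound wells and 100% = S159A mutant with DMSO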
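Assay system: mouse ABHD4 enzyme, wild type / Also added: fluorescent activity-based probe FP-Rh / Doses: single nominal dose of 8.92 µM, 0.89% DMSO final / Timing: 45 min compound pre-incubation plus 60 min probe step, 25 °C / Signal: FP readout, ex 525 nm / em 598 nm / Control set: S159A mutant/DMSO as 100%, compound-well median as 0%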
SIAE confirm – human SIAE inhibition, confirmation | shares compounds with SIAE primary | SIAE FP-Rh activity-based probe, fluorescence polarization | inhibition, % at 9.66 µM | 2,300 compounds, 13% hits | AID 1117263;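 active = mean inhibition of the replicates above the hit cutoff set in the primary screen, cut at about 17% in these data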;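 also: 0% = SIAE with DMSO and probe and 100% = probe without SIAE; inhibitors lower polarization as more probe stays unbound to SIAE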
Active calls of the source: *; nt = not tested or not shown. Only some compounds are listed: those with a hit (about 2.5% of all), similar ones and a draw of the others.

SMILES	HTRA1 inhibitor	SIAE primary	TCR-CD3 inh	PRMT1 FP inh	mABHD4 FP	SIAE confirm
CN(C)C1=C(Cl)C(=O)N(c2ccc(Cl)c(Cl)c2)C1=O	-62	19*	0	14	5	1
COc1cc(/C=C(/C#N)c2ccc(C)cc2)ccc1Oc1ccc([N+](=O)[O-])cn1	3	35*	2	-2	-12	-2
CCN(CC)c1ccc(/C=N/NC(=O)OC)c(O)c1	5	7	-1	1	8	nt
N#Cc1c(NC(=O)c2ccccc2)sc2c1CCCCC2	-5	-5	0	-1	-15	nt
C1=C(CCNc2ncnc3c2[nH]c2ccccc23)CCCC1	6	23*	0	-2	25	22*
CSc1ccccc1NC(=O)CSc1nnc(Cc2ccccc2)o1	-7	2	1	-3	0	nt
COC(=O)[C@]12C[C@H](CC(=O)N3CCCC3)C(=O)N(Cc3ccc4c(c3)OCO4)C1=C[C@H](C(C)(C)C)O[C@@H]2C	nt	4	-6	0	-5	nt
COc1cccc(C(=O)NCC(=O)OCC(=O)Nc2ncc(Cl)cc2Cl)c1	6	-2	4	-1	4	nt
COc1ccc(OC)c(S(=O)(=O)NCC(c2ccco2)N2CCc3ccccc32)c1 (stereo unspecified)	0	18*	7	-2	1	6
CCOc1ccc(Cl)cc1/C=C1/C(=O)ON=C1C	1	18*	0	0	5	1
CCCCn1c(SCC(=O)NC2CC2)nc2cc(C(=O)OC)ccc2c1=O	-1	5	3	-1	-7	nt
CC(=O)Nc1ccc(C(=O)Nc2ccc(S(=O)(=O)N3CCOCC3)cc2)cc1	-4	-2	-7	3	-3	nt
Oc1ccccc1-c1nc2c3ccccc3c3ccccc3c2[nH]1	-21	27*	4	-1	-19	-2
C#CCn1c(=NC(=O)c2ccc(S(=O)(=O)N3CCc4ccccc4C3)cc2)sc2cc(S(N)(=O)=O)ccc21	-30	nt	nt	nt	nt	nt
COc1ccc(CCNC(=O)CN2c3cccc4cccc(c34)S2(=O)=O)cc1OC	3	0	-6	-1	-4	nt
O=[N+]([O-])c1cc(S(=O)(=O)N2CCCC2)ccc1NN=C1CCCCC1	-4	2	0	2	-6	nt
NNc1nc2c(-c3cccc(C(F)(F)F)c3)nnn2c2ccccc12	-22	22*	2	-3	15	-10
COc1cccc(OC)c1C(=O)NCCc1ccccc1	-3	-3	1	10	-7	nt
COc1cc(CNc2cccc3[nH]c(C(F)(F)F)nc23)cc(OC)c1	-10	18*	-5	3	3	8
COc1ccc(CCn2c(S)nc3ccccc3c2=O)cc1	1	-5	-5	3	3	nt
CC(Sc1nnc(NC2CCCCC2)s1)C(=O)Nc1ccc2c(c1)C(=O)c1ccccc1C2=O (stereo unspecified)	10	24*	-4	0	11	-25
COc1cc(CNc2ncnc3c2ncn3[C@H]2CN(Cc3ccc(Cl)cc3)C[C@@H](CO)O2)cc(OC)c1OC	nt	19*	-5	2	-3	-4
CCCn1cnc2c(oc3ccccc32)c1=O	3	1	7	0	-3	nt
COc1ccc2[nH]c3c(c2c1)CCN1C(=O)C(CC(=O)NCCC2=CCCCC2)C[C@H](C(=O)N2CCCCC2)[C@@]31CCc1ccccc1 (stereo partly specified)	2	1	4	-6	1	nt
CCOc1ccc(C(C)=O)cc1COc1cccnc1[N+](=O)[O-]	-4	2	-4	1	1	nt
SMILES	HTRA1 inhibitor	SIAE primary	TCR-CD3 inh	PRMT1 FP inh	mABHD4 FP	SIAE confirm
CCn1c2ccccc2c2cc(NC(=O)c3ccc(C)c([N+](=O)[O-])c3)ccc21	-2	21*	-1	-1	0	-4
COc1cccc(NC(=S)NN=C2CCC(C(C)(C)C)CC2)c1 (stereo unspecified)	-11	19*	0	2	3	2
COc1ccc(NC(=O)Nc2nc(C(N)Cc3ccc(C(F)(F)F)cc3)cs2)cc1 (stereo unspecified)	nt	29*	-6	-3	26	16
COc1cc(NC(=O)[C@@H](Cc2ccccc2)NC(=O)[C@H]2O[C@@H](n3ccc(N)nc3=O)[C@H](O)[C@@H]2O)cc(OC)c1OC	nt	45*	3	4	-1	46*
C#CCNC(=O)C1=C[C@H](c2ccc(Br)cc2)C[C@H](OCCCCO)O1	-25	2	-11	3	2	nt
Cc1[nH]c(C)c(S(=O)(=O)NCc2ccco2)c1C(=O)N1CCCCC1	8	19*	0	1	2	11
CC(C)OC(=O)c1sc2nc(-c3ccccc3)ccc2c1N	-16	-5	-6	10	0	nt
O=S(=O)(c1cccs1)N1CCCCC1	8	-5	5	-3	3	nt
COc1ccc(C(=O)NN=C2CCCC2)cc1	3	20*	0	2	0	-5
CCCn1cnnc1CNC(=O)[C@@H](Cc1ccccc1)NC(=O)[C@H]1O[C@@H](n2ccc(=O)[nH]c2=O)[C@H](O)[C@@H]1O	nt	30*	5	-2	6	35*
CC(=O)Nc1ccc(N/C=C/C(=O)c2ccc(Cl)cc2)cc1	11	19*	6	-5	3	3
Cc1ccc(C)c(Cn2c(=O)n(CCC(=O)NCc3ccco3)c(=O)c3ccccc32)c1	1	-18	8	-1	-2	nt
Cc1ccc(N2CCN(S(=O)(=O)c3ccc(C)cc3)CC2)cc1	6	-4	-1	-2	1	nt
c1ccc(-c2ccc3c(c2)NCCN3)cc1	16	17*	-7	-2	13	3
COc1cccc(Nc2nc3ccc(OC)cc3s2)c1	9	20*	-4	-3	7	3
CC(C)C(=O)N1CCCC1(C)C(=O)N(C)Cc1cccc2ccccc12 (stereo unspecified)	nt	9	0	-3	4	nt
COc1ccc(Nc2nc(NCc3ccco3)nc(N/N=C/c3ccc(O)cc3)n2)cc1	17	29*	4	-2	8	3
CCOc1ccc2nc(N3C(=O)C(O)=C(C(=O)c4ccco4)C3c3ccco3)sc2c1 (stereo unspecified)	9	-2	-5	18	22	nt
N#Cc1ccc(C(=O)NC2CCCCCCC2)cc1	-7	4	-2	4	1	nt
COc1ccc2c(Cl)c(C(=O)N/N=C/c3ccc4c(c3)OCO4)sc2c1	-6	-18	7	0	-10	nt
Nc1sc(Cc2ccccc2)cc1C(=O)NC1CCCCC1	nt	-6	-13	9	-3	nt
O=C(NCC1CC1)c1ccc(Nc2nc3ccc(Br)cc3[nH]2)cc1	-11	25*	4	1	23	7
